# From PubChem
# ABHD4 inh: ABHD4 inhibitors, primary screen, biochemical, fluorescence polarization, mouse; AID 720543, 2013; inhibition, % at 8.92 µM; (Lyso)-N-acylphosphatidylethanolamine lipase (Mus musculus), Q8VD66; 370,000 tested, 0.54% active; purified mABHD4, FP-Rh probe fluorescence polarization;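 active means inhibition exceeding the mean over every tested compound plus 3 SD, cut at about 30% in these data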;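 further: 0% = plate median of compound wells and 100% = S159A mutant with DMSO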
#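 Doses – 8.92 µM, single dose · Material – wild-type mouse ABHD4 protein · Replication – single well per compound (singlicate) · Measure – percent inhibition of probe binding, normalized to plate controls · Schedule – 45 min compound pre-incubation plus 60 min probe step, 25 °C · Detection – fluorescence polarization with parallel and perpendicular emission, 525/598 nm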
# SIAE inh: human SIAE inhibitors, primary screen, biochemical, fluorescence polarization, FP-Rh probe, 1536-well HTS; Sialate O-acetylesterase (Homo sapiens), Q9HAT2; SIAE FP-Rh probe binding; inhibition, % at 9.66 µM; 370,000 tested, 0.69% active; AID 1053197, 2014;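 active means inhibition above a cutoff: mean of compounds within the control limits plus 3 SD of those, cut at about 17% in these data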;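 further: 0% = plate median of compound wells and 100% = probe without SIAE protein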
# Target sequence (Q9HAT2 whole entry, looked up): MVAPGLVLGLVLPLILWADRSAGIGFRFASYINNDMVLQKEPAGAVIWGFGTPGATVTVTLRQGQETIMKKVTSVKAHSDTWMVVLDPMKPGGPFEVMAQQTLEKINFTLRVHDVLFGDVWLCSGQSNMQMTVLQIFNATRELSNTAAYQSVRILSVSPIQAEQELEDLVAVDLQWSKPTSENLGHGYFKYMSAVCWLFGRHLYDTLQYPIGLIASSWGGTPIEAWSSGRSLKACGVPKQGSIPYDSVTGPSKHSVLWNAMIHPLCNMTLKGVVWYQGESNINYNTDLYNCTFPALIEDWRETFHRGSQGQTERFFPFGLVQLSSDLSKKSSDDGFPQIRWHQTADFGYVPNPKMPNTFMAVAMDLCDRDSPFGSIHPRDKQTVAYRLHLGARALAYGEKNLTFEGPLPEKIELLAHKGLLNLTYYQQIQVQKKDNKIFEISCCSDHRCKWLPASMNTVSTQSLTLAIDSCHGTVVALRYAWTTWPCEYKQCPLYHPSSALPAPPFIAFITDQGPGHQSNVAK
# HTRA1 inh: HTRA1 serine protease inhibitors, primary screen, biochemical, fluorescence polarization, HTS. Q92743. recombinant HTRA1, FP-rhodamine activity-based probe. inhibition, % at 5.96 µM. 340,000 tested, 0.5% active. AID 504803, 2011; in the data active means inhibition above about 36%;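 further: 0% = enzyme with DMSO and 100% = wells lacking enzyme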
# pPAFAH FP inh: pPAFAH enzyme inhibitors, primary screen, biochemical, fluorescence polarization, human; AID 463082, 2010; recombinant pPAFAH, FP-rhodamine probe fluorescence polarization; 330,000 tested, 1.5% active; inhibition, % at 3.39 µM;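 active means inhibition above the mean inhibition across the screen plus 3 SD, cut at about 25% in these data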;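 further: inhibitors block binding of the rhodamine activity-based probe so polarization drops; 0% = enzyme with DMSO and 100% = wells lacking pPAFAH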
# TCR CD3 inh: inhibitors of human TCR-CD3 interaction, primary screen, biochemical, fluorescence, TAMRA-labeled TCR probe | T-cell receptor (TCR) | inhibition, % at 9.4 µM | 360,000 tested, 0.37% active | AID 651800, 2012; in the data active means inhibition above about 19%;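 further: recombinant mutant TCR 2C K166C tagged with TAMRA read by polarization; 0% = receptor in buffer alone and 100% = receptor with positive control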
# An asterisk follows results filed as active; . = not tested or not shown. A selection: hits, their analogues and other compounds. The true share with any hit is near 2.3%.
SMILES,ABHD4 inh,SIAE inh,HTRA1 inh,pPAFAH FP inh,TCR CD3 inh
Cc1ccc(-c2cc(C(=O)Nc3ccncc3)c3ccccc3n2)cc1,2,-3,-13,0,6
CN(C)C(=O)COC(=O)c1ccccc1Nc1ccc(SC(F)F)cc1,-29,6,-14,26*,-1
CCN(Cc1ccccc1)c1ccc(/C=N/NC(=O)c2cccc(S(=O)(=O)N3CCOCC3)c2)cc1,0,7,0,28*,-10
S=c1[nH]nc(-c2ccco2)n1/N=C/c1ccc(Cl)cc1Cl,6,2,-3,31*,2
Cc1ccc(S(=O)(=O)Nc2ccc(-c3nc4ccc(C)cc4s3)cc2)cc1,-19,-8,-49,26*,3
N#Cc1ccc(OCC(=O)OCCCOC(=O)COc2ccc(C#N)cc2)cc1,-2,-4,0,32*,2
CCCn1c(/C=C/c2ccco2)nc2ccccc21,3,5,18,25*,-6
N#CCCN(C(=O)COC(=O)CCc1ccccc1)c1ccccc1,-5,-1,-5,2,15
Cc1nnc2ccc(-c3ccc(NS(=O)(=O)c4ccc(Cl)s4)cc3)nn12,6,-8,-4,26*,-3
Cc1cc(C)cc(OC[C@@H](O)CN2CCC(C(O)(c3ccccc3)c3ccccc3)CC2)c1,10,2,.,.,.
Brc1cc2c(cc1CN1CCc3ccccc3C1)OCO2,-2,6,-7,2,5
Nn1c(SCC(=O)NC2CCCCC2)nnc1-c1cc(-c2ccccc2)n[nH]1,2,2,.,.,.
CCOC(=O)Cn1c(=O)oc2cc(S(=O)(=O)Nc3cccc(C)c3)ccc21,-5,4,1,26*,3
CCN(CC)c1ccc2cc(C(N)=O)c(=N)oc2c1,9,-4,.,2,1
CCOc1cccc(=O)c2c(C)n(Cc3ccccc3)c(C)c12,5,6,-4,27*,-8
CN1CC=C2C(C#N)=C(N)C(C#N)(C#N)[C@H](c3ccoc3)[C@H]2C1,.,.,24,32*,.
Cc1cc(C)c(OCC(=O)OCC(=O)NC2CCC(C)CC2)c(C)c1 (stereo not drawn),-3,-7,-3,26*,-2
O=C1NNC(c2ccccc2)=N/C1=C\c1ccco1,29,12,22,26*,-1
CCOc1cc(/C=N/Nc2nc(-c3cccs3)c(NC(C)=O)s2)ccc1O,17,17,5,25*,-6
Cc1ccc(O)c(NC(=S)NC(=O)/C=C/c2ccco2)c1,11,8,-6,25*,14
Cc1ccc(C)c(N2CCN(C(=O)c3ccc(Cn4c(=S)[nH]c5ccc(N6CCOCC6)cc5c4=O)cc3)CC2)c1,11,10,1,27*,-12
CN(CC(=O)Nc1ccc(F)c(F)c1F)C(=O)c1cc(S(=O)(=O)N(C)C)ccc1N1CCCC1,6,0,-1,.,-11
O=c1cccc(-c2ccc3ccccc3c2)o1,3,-3,.,.,-1
O=C(Nc1nnc(SCc2c(Cl)cccc2Cl)s1)C1CC(=O)N(c2ccc3c(c2)OCCO3)C1 (stereo not drawn),1,-2,-3,32*,7
CCNC(=O)N(C)[C@H]1C[C@H]2c3[nH]c4c(-c5ccccc5)cccc4c3CCN2C(=O)[C@H]1[C@H](C)O,-7,-11,.,.,9
SMILES,ABHD4 inh,SIAE inh,HTRA1 inh,pPAFAH FP inh,TCR CD3 inh
CCN(CC)c1ccc(NC(=O)CN(C)Cc2cccs2)cc1,21,12,15,26*,-2
COc1ccc(C(=O)CSc2nnc(-c3ccccn3)n2-c2ccccc2)cc1,6,4,.,.,.
COc1ccc(OC)c(NC(=O)CCN2CCN(C)CC2)c1,0,2,6,-7,-2
O=C(O)CSc1cc(NS(=O)(=O)c2ccc(Cl)cc2)c2ccccc2c1O,39*,10,23,12,7
O=c1oc2ccccc2c(Nc2cc3ccccc3cc2O)c1[N+](=O)[O-],11,5,22,27*,0
CCOC(=O)c1c(C)sc2c1N(C(=O)CN(CC)CC)c1cc(Cl)ccc1S2,1,1,-4,-2,3
COc1ccc2c(c1)O/C(=C\c1ccccc1C)C2=O,-5,-3,-24,27*,2
C[C@@H](NC(=O)[C@@H]1CCCN1C(=O)[C@@H]1CCCN1)c1ccccc1,-3,7,.,.,1
COc1ccc(O)c(C(=O)c2cc(SCC(=O)O)c3nc4sc5c(c4c(=O)n3c2)CCCC5)c1,-22,-20,-22,28*,-8
Oc1c(CN2CCc3ccccc3C2)cc(Cl)c2cccnc12,.,.,69*,16,.
Cc1cc(C(=O)Nc2ccc(F)cc2)n(-c2ccccc2)n1,10,-3,.,.,.
O=c1c2ccccc2c2ccccc2c(=O)n1-c1ccccc1,8,-1,2,0,-1
O=C(O)C(C(=O)/C=C/c1ccco1)=C1SCCS1,7,9,5,24,10
O=C(Nc1ccc(F)c(Cl)c1)NC1CC1,-13,0,4,7,14
Cc1nc2ccc(N=NC3=C(O)CCCC3=O)cc2s1,3,6,-2,0,-2
Cc1cc(NC(=O)CSc2nc3ccccc3c(=O)n2C2CCCC2)no1,0,4,-46,30*,-3
Cc1cccc(OCC(=O)N/N=C/C=C/c2ccco2)c1,4,14,-2,30*,7
COc1ccc(NS(=O)(=O)c2ccc(O)c(C(=O)OCC(=O)Nc3ccc4c(c3)OCCO4)c2)cc1,6,2,-9,32*,-3
Cc1ccc(C)c(NC(=O)C(OC(=O)c2ccc(NC(=O)CC#N)cc2)c2ccccc2)c1 (stereo not drawn),-41,-77,-73,-6,14
CCc1c(C)nc2ncnn2c1N1CCCC(C(=O)NCc2cccs2)C1 (stereo not drawn),-4,1,6,-2,3
CC(=O)c1cccc(NC(=O)CSc2ncc(C(=O)Nc3ccccc3)c(=O)n2C)c1,-4,-4,-3,31*,-5
COc1ccc(C2=CC3=C(Br)C(=O)C(C)(OC(=O)C4CCCC4)C(=O)C3=CO2)cc1 (stereo not drawn),.,.,15,25*,.
O=C(O)CCc1nn2c3ccccc3n(CCO)c2nc1=O,6,-2,2,5,-3
COc1ccc(S[C@]2(C(=O)N3CCCC3)CC(=O)N(P(=O)(OC)OC)[C@@H]2c2ccc(OC)cc2)cc1,-7,-7,.,.,.
COc1cc(C23CCCN(CCC(C(C)(C)C)C2)C32OCCO2)cc(OC)c1OC (stereo not drawn),-3,1,.,.,0
